Data published in ChEMBL document CHEMBL1146760, “3,4-Dihydronaphthalen-1(2H)-ones: novel ligands for the benzodiazepine site of alpha5-containing GABAA receptors” (Bioorg Med Chem Lett, 2004).

What was measured:
[1] = molecular target: T1, GABA-A receptor; alpha-1/beta-3/gamma-2 (Homo sapiens, UniProt P14867+P18507+P28472); assay: Inhibition of [3H]-Ro- 15-1788 binding to recombinant human gamma-aminobutyric-acid A receptor alpha-1-beta-3-gamma-2; assay type: protein-complex assay
T1 sequence (P14867 whole entry): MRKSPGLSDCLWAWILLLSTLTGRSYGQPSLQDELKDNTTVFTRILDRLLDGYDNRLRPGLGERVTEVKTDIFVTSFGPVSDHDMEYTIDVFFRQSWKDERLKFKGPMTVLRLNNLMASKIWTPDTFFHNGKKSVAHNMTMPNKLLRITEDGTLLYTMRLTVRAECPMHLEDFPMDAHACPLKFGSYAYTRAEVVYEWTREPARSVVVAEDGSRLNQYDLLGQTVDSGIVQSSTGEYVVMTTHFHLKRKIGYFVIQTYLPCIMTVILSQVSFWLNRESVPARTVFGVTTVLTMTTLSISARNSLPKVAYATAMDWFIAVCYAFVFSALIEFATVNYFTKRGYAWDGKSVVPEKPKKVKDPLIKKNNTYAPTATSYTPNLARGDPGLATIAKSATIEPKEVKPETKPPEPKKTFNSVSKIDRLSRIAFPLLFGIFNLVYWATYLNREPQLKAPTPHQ
T1 sequence (P18507 whole entry): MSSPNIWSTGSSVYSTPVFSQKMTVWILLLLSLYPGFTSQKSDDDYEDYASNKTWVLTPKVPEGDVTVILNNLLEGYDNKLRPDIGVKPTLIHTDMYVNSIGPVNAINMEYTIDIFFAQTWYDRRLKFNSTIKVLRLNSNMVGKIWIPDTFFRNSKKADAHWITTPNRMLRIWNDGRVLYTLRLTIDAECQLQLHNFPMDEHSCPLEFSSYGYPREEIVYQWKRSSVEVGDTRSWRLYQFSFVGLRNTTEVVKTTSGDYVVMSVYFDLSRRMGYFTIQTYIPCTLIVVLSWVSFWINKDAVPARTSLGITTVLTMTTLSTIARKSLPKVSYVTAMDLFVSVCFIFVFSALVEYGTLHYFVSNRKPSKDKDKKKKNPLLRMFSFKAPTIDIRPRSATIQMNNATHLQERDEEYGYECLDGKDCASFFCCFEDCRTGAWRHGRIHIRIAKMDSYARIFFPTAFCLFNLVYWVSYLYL
T1 sequence (P28472 whole entry): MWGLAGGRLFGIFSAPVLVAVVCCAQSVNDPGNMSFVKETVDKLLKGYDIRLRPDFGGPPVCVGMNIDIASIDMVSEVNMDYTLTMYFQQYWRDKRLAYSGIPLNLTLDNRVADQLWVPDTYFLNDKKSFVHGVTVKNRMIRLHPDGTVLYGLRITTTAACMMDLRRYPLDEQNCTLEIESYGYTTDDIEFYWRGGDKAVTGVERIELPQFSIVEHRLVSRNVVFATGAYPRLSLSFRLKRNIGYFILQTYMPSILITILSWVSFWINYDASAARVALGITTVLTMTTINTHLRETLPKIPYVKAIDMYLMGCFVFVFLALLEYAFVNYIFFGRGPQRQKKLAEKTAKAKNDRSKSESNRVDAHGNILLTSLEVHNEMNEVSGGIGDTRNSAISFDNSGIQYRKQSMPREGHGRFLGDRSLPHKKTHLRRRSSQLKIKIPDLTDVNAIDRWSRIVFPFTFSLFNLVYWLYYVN
Summary of the method: (§1)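 Displacement of [3H]Ro 15-1788 from recombinant human GABAA receptor subtypes; Ki reported as mean ± SEM of at least three independent determinations, or mean of two determinations with both individual values shown.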

[2] = molecular target: T2, Gamma-aminobutyric acid receptor subunit alpha-5 (Homo sapiens) (UniProt P31644); assay: Selectivity for GABA-A receptor alpha-5 subunit over alpha1,2,3 (range 7-13)
T2 sequence (whole entry): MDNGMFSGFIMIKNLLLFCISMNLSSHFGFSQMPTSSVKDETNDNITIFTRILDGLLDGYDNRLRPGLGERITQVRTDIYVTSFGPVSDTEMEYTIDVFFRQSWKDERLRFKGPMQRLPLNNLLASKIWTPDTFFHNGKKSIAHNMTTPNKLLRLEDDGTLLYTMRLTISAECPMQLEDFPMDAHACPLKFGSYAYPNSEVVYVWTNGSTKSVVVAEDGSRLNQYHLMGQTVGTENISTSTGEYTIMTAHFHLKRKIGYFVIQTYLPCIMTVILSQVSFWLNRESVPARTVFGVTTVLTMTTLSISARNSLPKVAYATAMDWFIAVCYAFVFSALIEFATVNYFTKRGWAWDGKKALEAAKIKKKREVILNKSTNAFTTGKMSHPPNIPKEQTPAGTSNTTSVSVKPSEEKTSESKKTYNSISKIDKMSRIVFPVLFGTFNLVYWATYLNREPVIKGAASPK

[3] = molecular target: T3, GABA-A receptor; alpha-5/beta-3/gamma-2 (Homo sapiens) (UniProt P18507+P28472+P31644); assay: Percentage modulation of submaximal (EC20) response to GABA-A receptor alpha-5-beta-3-gamma-2 subunits expressed in Xenopus laevis oocytes; assay type: functional, cell-based; conditions: Oocyte
[4] = molecular target: T4, GABA-A receptor; alpha-3/beta-3/gamma-2 (Homo sapiens, UniProt P18507+P28472+P34903); assay: Inhibition of [3H]-Ro- 15-1788 binding to recombinant human gamma-aminobutyric-acid A receptor alpha-3-beta-3-gamma-2; assay type: protein-complex assay; summary of the method: as §1
T4 sequence (P18507 whole entry): T1 sequence (P18507 whole entry)
T4 sequence (P28472 whole entry): T1 sequence (P28472 whole entry)
T4 sequence (P34903 whole entry): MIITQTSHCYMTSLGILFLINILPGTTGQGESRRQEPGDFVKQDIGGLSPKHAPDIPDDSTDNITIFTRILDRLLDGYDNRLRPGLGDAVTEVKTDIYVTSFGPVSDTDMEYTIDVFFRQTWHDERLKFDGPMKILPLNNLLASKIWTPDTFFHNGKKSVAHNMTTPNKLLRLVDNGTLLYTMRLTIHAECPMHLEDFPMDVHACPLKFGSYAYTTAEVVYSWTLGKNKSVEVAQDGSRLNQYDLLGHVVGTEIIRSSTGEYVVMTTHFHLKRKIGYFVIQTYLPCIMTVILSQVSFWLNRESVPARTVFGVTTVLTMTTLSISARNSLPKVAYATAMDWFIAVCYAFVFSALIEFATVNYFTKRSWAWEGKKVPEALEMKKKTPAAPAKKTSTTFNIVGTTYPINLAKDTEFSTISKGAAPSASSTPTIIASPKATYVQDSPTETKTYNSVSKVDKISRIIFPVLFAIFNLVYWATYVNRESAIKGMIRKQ

[5] = molecular target: T5, GABA-A receptor; alpha-5/beta-3/gamma-2 (Homo sapiens, UniProt P18507+P28472+P31644); assay: Inhibition of [3H]-Ro- 15-1788 binding to human GABA-A receptor alpha-5-beta-3-gamma-2 subunits; assay type: protein-complex assay; summary of the method: as §1
T5 sequence (P18507 whole entry): T1 sequence (P18507 whole entry)
T5 sequence (P28472 whole entry): T1 sequence (P28472 whole entry)
T5 sequence (P31644 whole entry): T2 sequence (whole entry)

[6] = molecular target: T6, GABA-A receptor; alpha-2/beta-3/gamma-2 (Homo sapiens, UniProt P18507+P28472+P47869); assay: Inhibition of [3H]-Ro- 15-1788 binding to recombinant human gamma-aminobutyric-acid A receptor alpha-2-beta-3-gamma-2; assay type: protein-complex assay; summary of the method: as §1
T6 sequence (P18507 whole entry): T1 sequence (P18507 whole entry)
T6 sequence (P28472 whole entry): T1 sequence (P28472 whole entry)
T6 sequence (P47869 whole entry): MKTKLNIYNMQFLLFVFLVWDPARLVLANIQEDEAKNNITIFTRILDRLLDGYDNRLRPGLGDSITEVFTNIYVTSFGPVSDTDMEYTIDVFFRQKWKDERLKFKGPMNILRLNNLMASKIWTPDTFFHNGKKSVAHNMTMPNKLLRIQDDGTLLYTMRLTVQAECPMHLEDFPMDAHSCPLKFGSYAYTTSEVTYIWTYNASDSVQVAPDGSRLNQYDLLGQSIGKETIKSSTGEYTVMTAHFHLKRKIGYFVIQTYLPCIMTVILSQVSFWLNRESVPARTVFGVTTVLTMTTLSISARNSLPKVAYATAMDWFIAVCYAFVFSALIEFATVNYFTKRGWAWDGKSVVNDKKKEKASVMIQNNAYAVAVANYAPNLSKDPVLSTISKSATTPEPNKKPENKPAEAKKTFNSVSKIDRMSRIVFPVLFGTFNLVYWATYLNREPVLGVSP

[7] = molecular target: T3, GABA-A receptor; alpha-5/beta-3/gamma-2 (Homo sapiens); assay: Percentage modulation of submaximal (EC20) response to GABA-A receptor alpha-5-beta-3-gamma-2 subunits expressed in mouse fibroblast L(tk-) cells; assay type: functional, cell-based
Summary of the method: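 Whole-cell patch clamp of mouse fibroblast L(tk⁻) cells stably expressing human α5β3γ2. Percentage maximum modulation of current relative to a submaximal (EC20) GABA response, taken from fitted concentration–response curves. Mean ± SEM of at least three individual curves.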

[8] = molecular target: T2, Gamma-aminobutyric acid receptor subunit alpha-5 (Homo sapiens); assay: Selectivity for GABA-A receptor alpha-5 subunit over alpha1,2,3 (range 10-13)
[9] = molecular target: T2, Gamma-aminobutyric acid receptor subunit alpha-5 (Homo sapiens); assay: Selectivity for GABA-A receptor alpha-5 subunit over alpha1,2,3 (range 14-35)
[10] = molecular target: T2, Gamma-aminobutyric acid receptor subunit alpha-5 (Homo sapiens); assay: Selectivity for GABA-A receptor alpha-5 subunit over alpha1,2,3 (range 5-11)
[11] = molecular target: T2, Gamma-aminobutyric acid receptor subunit alpha-5 (Homo sapiens); assay: Selectivity for GABA-A receptor alpha-5 subunit over alpha1,2,3
[12] = molecular target: T2, Gamma-aminobutyric acid receptor subunit alpha-5 (Homo sapiens); assay: Selectivity for GABA-A receptor alpha-5 subunit over alpha1,2,3 (range 16-38)
[13] = molecular target: T2, Gamma-aminobutyric acid receptor subunit alpha-5 (Homo sapiens); assay: Selectivity for GABA-A receptor alpha-5 subunit over alpha1,2,3 (range 6-8)
[14] = molecular target: T2, Gamma-aminobutyric acid receptor subunit alpha-5 (Homo sapiens); assay: Selectivity for GABA-A receptor alpha-5 subunit over alpha1,2,3 (range 6-14)
[15] = molecular target: T2, Gamma-aminobutyric acid receptor subunit alpha-5 (Homo sapiens); assay: Selectivity for GABA-A receptor alpha-5 subunit over alpha1,2,3 (range 3-12)
[16] = molecular target: T2, Gamma-aminobutyric acid receptor subunit alpha-5 (Homo sapiens); assay: Selectivity for GABA-A receptor alpha5 subunit over alpha1,2,3 (range 5-9)
[17] = molecular target: T2, Gamma-aminobutyric acid receptor subunit alpha-5 (Homo sapiens); assay: Selectivity for GABA-A receptor alpha-5 subunit over alpha1,2,3 (range 5-15)

| SMILES | Ki [1] | Efficacy [3] | Ki [4] | Ki [5] | Ki [6] | Efficacy [7] | also measured |
| --- | --- | --- | --- | --- | --- | --- | --- |
| CCSc1ccc(-c2ccccn2)c2c1C(=O)CC(C)C2 (stereo not given) | 25 nM | 2% | 15 nM | 1.9 nM | 13 nM |  | Selectivity [2]: 13 |
| COc1nc(CSc2ccc(-c3nccs3)c3c2C(=O)CC(C)C3)ns1 (stereo not given) | 40 nM |  | 35 nM | 3.2 nM | 34 nM | 57% | Selectivity [8]: 13 |
| CCc1c(C(=O)OC)ncc2[nH]c3cc(OC)c(OC)cc3c12 |  | -34% |  |  |  | -57% |  |
| CC1CC(=O)c2c(SCc3cn[nH]n3)ccc(-c3nccs3)c2C1 (stereo not given) | 92 nM |  | 36 nM | 2.6 nM | 57 nM | 6% | Selectivity [9]: 35 |
| CC1CC(=O)c2c(Sc3cccs3)ccc(-c3ccccn3)c2C1 (stereo not given) | 2.3 nM | 50% | 4.5 nM | 0.5 nM | 5.4 nM |  | Selectivity [10]: 11 |
| CCSc1ccc(-c2cccc[n+]2[O-])c2c1C(=O)CC(C)C2 (stereo not given) | > 300 nM |  | 286 nM | 25 nM | 271 nM | 80% | Selectivity [11]: > 11 |
| CC1CC(=O)c2c(SCc3ncn(C)n3)ccc(-c3nccs3)c2C1 (stereo not given) | 38 nM |  | 16 nM | 1 nM | 20 nM | 29% | Selectivity [12]: 38 |
| CSc1ccc(-c2ccccn2)c2c1C(=O)CC(C)C2 (stereo not given) | 63 nM | -5% | 42 nM | 7.5 nM | 63 nM |  | Selectivity [13]: 8 |
| CNC1=Nc2ccc(Cl)cc2C(c2ccccc2)=[N+]([O-])C1 |  | 134% |  |  |  | 99% |  |
| CCSc1ccc(-c2ncco2)c2c1C(=O)CC(C)C2 (stereo not given) | 37 nM | 5% | 16 nM | 2.6 nM | 38 nM |  | Selectivity [14]: 14 |
| CCSc1ccc(-c2ccccn2)c2c1C(=O)CCC2 | > 300 nM |  | > 300 nM | 103 nM | > 300 nM |  | Selectivity [11]: > 3 |
| CSc1ccc(-c2ccccn2)c2c1C(=O)CC(C)(C)C2 | 229 nM |  | 59 nM | 19 nM | 60 nM | -32% | Selectivity [15]: 12 |
| CCSc1ccc(-c2cnccn2)c2c1C(=O)CC(C)C2 (stereo not given) | 11 nM | 2% | 13 nM | 2.1 nM | 19 nM |  | Selectivity [16]: 9 |
| CCSc1ccc(-c2nccs2)c2c1C(=O)CC(C)C2 (stereo not given) | 5.4 nM | -8% | 12 nM | 1 nM | 15 nM |  | Selectivity [17]: 15 |
